From ChEMBL document CHEMBL5150070, “Tricyclic SpiroLactams Kill Mycobacteria In Vitro and In Vivo by Inhibiting Type II NADH Dehydrogenases” (J Med Chem, 2022)
Converted amounts (≈) assume the structure as drawn. The source made the active and inactive calls. No cut-off for these calls is given here.

Columns and labels:
[1] = target: Type II NADH:quinone oxidoreductase Ndh (Mycobacterium tuberculosis, UniProt P95160); assay: Inhibition of Mycobacterium tuberculosis recombinant type II NADH dehydrogenase ndh expressed in Escherichia coli assessed as rate of NADH oxidation in the presence of an electron acceptor menadione
Method in brief: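 Purified N-terminal MBP-tagged Mtb Ndh (Rv1854c) expressed in E. coli, 70 nM, with 500 µM NADH in 50 mM HEPES pH 7.1 (K₂HPO₄). Compound pre-incubated 15 min at 25°C, reaction started with 100 µM menadione. NADH oxidation followed at 340 nm every 60 s. Rate taken from linear slope; IC50 is the mean ± SD of at least 3 independent experiments.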

[2] = system: Mycobacterium tuberculosis; assay: Antimycobacterial activity against Mycobacterium tuberculosis H37Rv assessed as reduction in bacterial cell growth by measuring resazurin reduction incubated for 6 days by fluorescence microplate based assay; assay type: functional; settings: time 6 day
[3] = target: T1, Type II NADH:quinone oxidoreductase NdhA (Mycobacterium tuberculosis, UniProt P95200); assay: Inhibition of Mycobacterium smegmatis MC2 155 recombinant ndhA assessed as rate of NADH oxidation in the presence of an electron acceptor menadione; design: species or system Mycolicibacterium smegmatis
T1 sequence (P95200 whole entry): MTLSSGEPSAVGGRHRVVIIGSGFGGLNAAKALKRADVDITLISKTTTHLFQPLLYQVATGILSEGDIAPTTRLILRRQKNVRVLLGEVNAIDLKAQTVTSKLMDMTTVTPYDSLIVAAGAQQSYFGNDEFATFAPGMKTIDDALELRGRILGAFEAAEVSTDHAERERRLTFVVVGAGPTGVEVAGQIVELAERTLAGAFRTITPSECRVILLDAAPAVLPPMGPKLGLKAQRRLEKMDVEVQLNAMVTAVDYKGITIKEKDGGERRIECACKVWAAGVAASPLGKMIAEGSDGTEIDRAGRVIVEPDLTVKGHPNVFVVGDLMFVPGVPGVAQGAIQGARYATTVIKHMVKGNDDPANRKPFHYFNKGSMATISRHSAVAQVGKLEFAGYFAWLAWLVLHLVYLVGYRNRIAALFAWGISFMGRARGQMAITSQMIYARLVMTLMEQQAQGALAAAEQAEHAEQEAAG

Pseudomonas aeruginosa = assay: Antibiotic activity against Pseudomonas aeruginosa POA1 assessed as reduction in bacterial cell growth by measuring resazurin reduction incubated for 6 days by fluorescence microplate based assay; assay type: functional; settings: POA1, 144 h, time 6 day
[4] = system: Mycobacteroides abscessus; assay: Antibiotic activity against Mycobacterium abscessus CIP104536, Smooth variant assessed as reduction in bacterial cell growth by measuring resazurin reduction incubated for 6 days by fluorescence microplate based assay; assay type: functional; settings: 144 h, time 6 day
Staphylococcus aureus = assay: Antibiotic activity against Staphylococcus aureus SH1000 assessed as reduction in bacterial cell growth by measuring resazurin reduction incubated for 6 days by fluorescence microplate based assay; assay type: functional; settings: SH1000, 144 h, time 6 day
Method in brief: (§1)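 E. coli BW25113, E. coli ΔtolC and S. aureus SH1000 were cultured and tested in cation-adjusted Mueller Hinton II broth. Viability was read by adding resazurin and measuring resorufin fluorescence at Ex 530 nm / Em 590 nm.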

[5] = Aqueous solubility of compound in pH 7.4 […]; assay type: physicochemical; settings: buffer
Method in brief: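 A 10 mM DMSO stock was diluted 50-fold into PBS pH 7.4 or methanol and shaken gently for 24 h at room temperature. Samples were centrifuged, filtered (0.45 µm), diluted 50-fold in MeOH and analysed by LC-MS/MS. Solubility = (AUC PBS/AUC MeOH)×200. Run in triplicate.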

[6] = system: Mycobacterium tuberculosis; assay: Antibiotic activity against Mycobacterium tuberculosis H37Rv assessed as reduction in bacterial cell growth by measuring resazurin reduction incubated for 6 days by fluorescence microplate based assay; assay type: functional; settings: 144 h, time 6 day
[7] = Octanol/PBS partition coefficient, logD of compound at pH 7.4 measured after 2 hrs by shake flask method; assay type: physicochemical; settings: octanol/water, pH 7.4, 2 h
Method in brief: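 A 10 mM DMSO stock was diluted 50-fold into 1:1 octanol:PBS pH 7.4 and shaken gently for 2 h at room temperature. Each phase was diluted 50-fold in MeOH and quantified by LC-MS/MS. LogD = log of the octanol/PBS concentration ratio from mass signals. Run in triplicate.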

Escherichia coli = assay: Antibiotic activity against Escherichia coli deltatolC BW25113 deltatolC assessed as reduction in bacterial cell growth by measuring resazurin reduction incubated for 6 days by fluorescence microplate based assay; assay type: functional; settings: 144 h, time 6 day; method in brief: as §1
Mycobacterium marinum [8] = assay: Antibiotic activity against Mycobacterium marinum M strain assessed as reduction in bacterial cell growth by measuring resazurin reduction incubated for 6 days by fluorescence microplate based assay; assay type: functional; settings: 144 h, time 6 day
Klebsiella pneumoniae = assay: Antibiotic activity against Klebsiella pneumoniae LMG 2095 assessed as reduction in bacterial cell growth by measuring resazurin reduction incubated for 6 days by fluorescence microplate based assay; assay type: functional; settings: LMG 2095, 144 h, time 6 day
Mycobacterium avium = assay: Antibiotic activity against Mycobacterium avium TMC 724, ATCC-25291 assessed as reduction in bacterial cell growth by measuring resazurin reduction incubated for 6 days by fluorescence microplate based assay; assay type: functional; settings: TMC 724, ATCC-25291, 144 h, time 6 day
Bacillus subtilis = assay: Antibiotic activity against Bacillus subtilis ATCC6633 assessed as reduction in bacterial cell growth by measuring resazurin reduction incubated for 6 days by fluorescence microplate based assay; assay type: functional; settings: ATCC6633, 144 h, time 6 day
[9] = system: Mycobacterium tuberculosis; assay: Antimycobacterial activity against Mycobacterium tuberculosis H37Rv infected in human A-THP1 macrophages assessed as viability of infected macrophages incubated for 96 hrs by fluorescence microplate assay; assay type: functional, organism-based
Method in brief: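 THP-1 cells differentiated with 50 ng/mL PMA for 72 h, infected with log-phase H37Rv (MOI 10, 2 h), and extracellular bacteria killed with 50 µg/mL amikacin for 1 h. Cells detached and seeded at 5×10⁵/mL in RPMI-10% FBS with PMA onto pre-dispensed compound, 96 h at 37°C, 5% CO₂. Macrophage viability by 0.05% resazurin fluorescence.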

[10] = system: Mycobacteroides abscessus; assay: Antibiotic activity against Mycobacterium abscessus CIP104536, Rough variant assessed as reduction in bacterial cell growth by measuring resazurin reduction incubated for 6 days by fluorescence microplate based assay; assay type: functional; settings: 144 h, time 6 day
Acinetobacter baumannii = assay: Antibiotic activity against Acinetobacter baumannii LMG-17978 assessed as reduction in bacterial cell growth by measuring resazurin reduction incubated for 6 days by fluorescence microplate based assay; assay type: functional; settings: LMG-17978, 144 h, time 6 day
[11] = system: Mycolicibacterium smegmatis; assay: Antibiotic activity against Mycobacterium smegmatis mc2155 assessed as reduction in bacterial cell growth by measuring resazurin reduction incubated for 6 days by fluorescence microplate based assay; assay type: functional; settings: mc2155, 144 h, time 6 day
Mycobacterium marinum [12] = assay: In vivo antimycobacterial efficacy in Mycobacterium marinum expressing Wasabi infected zebrafish larvae assessed as prolongation of survival treated for 4 days after 1 day post infection; assay type: functional, organism-based; settings: dose 0.3-1.2 µM, time 4.0 day, DDE = dose-dependent effect
Method in brief: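 Golden mutant or Tg(mpeg1:mCherry) zebrafish embryos were dechorionated and anaesthetised in 0.016% tricaine. At 30 hpf, 2–3 nL containing about 200–250 cfu of Wasabi-expressing M. marinum M (pTEC15) was injected into the caudal vein. The inoculum was confirmed by plating on 7H10. Embryos were kept in E3 at 28.5 °C, 12 per well, to follow infection and survival.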

[13] = Toxicity in noninfected zebrafish larvae assessed as toxic effect; design: species or system Danio rerio; settings: in vivo
[14] = Toxicity in noninfected zebrafish larvae assessed as larval development; design: species or system Danio rerio; settings: in vivo
Mycobacterium marinum [15] = assay: In vivo antimycobacterial efficacy in Mycobacterium marinum expressing Wasabi infected zebrafish larvae assessed as prolongation of survival time at 4.8 uM treated for 4 days after 1 day post infection; assay type: functional; settings: time 4 day
Mycobacterium marinum [16] = assay: in vivo antimycobacterial efficacy in Mycobacterium marinum infected zebrafish larvae assessed as reduction in bacterial burden at 0.25 to 2 micog/ml measured after 2 to 4 days off post infection; assay type: functional, organism-based; settings: time 2-4 day

Sequence of Type II NADH:quinone oxidoreductase Ndh (P95160 whole entry): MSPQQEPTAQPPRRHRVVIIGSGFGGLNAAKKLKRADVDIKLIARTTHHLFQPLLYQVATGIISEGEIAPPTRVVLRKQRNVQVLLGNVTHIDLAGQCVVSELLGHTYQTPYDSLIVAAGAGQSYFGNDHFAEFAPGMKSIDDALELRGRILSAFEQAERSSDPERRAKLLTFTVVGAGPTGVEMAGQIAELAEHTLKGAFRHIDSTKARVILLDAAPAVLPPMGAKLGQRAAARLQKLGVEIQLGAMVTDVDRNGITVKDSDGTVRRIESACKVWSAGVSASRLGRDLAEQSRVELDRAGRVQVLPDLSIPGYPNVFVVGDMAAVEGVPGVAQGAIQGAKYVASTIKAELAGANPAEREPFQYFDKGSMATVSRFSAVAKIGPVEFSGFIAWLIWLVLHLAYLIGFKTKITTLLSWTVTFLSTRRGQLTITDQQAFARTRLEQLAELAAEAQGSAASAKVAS

COc1ccc(CN2CC[C@]34OC[C@H](C(C)C)N3C(=O)CC[C@@H]4C2)cc1
IC50 [1]: 200 nM | MIC98 [2]: 4.7 µM (≈ 1.68 µg/mL) | IC50 [3]: 2340 nM

CC(C)[C@H]1CO[C@]23CCN(Cc4ccccc4)C[C@H]2CCC(=O)N13
MIC (Pseudomonas aeruginosa): > 100 µM | MIC [4]: ≥ 100 µM | MIC (Staphylococcus aureus): > 100 µM | solubility [5]: 178 µM (≈ 58.5 µg/mL) | MIC [6]: 3.2 µM (≈ 1.05 µg/mL) | logD [7]: 2.7 | MIC (Escherichia coli): > 100 µM | MIC (Mycobacterium marinum [8]): 6.3 µM (≈ 2.07 µg/mL) | MIC (Klebsiella pneumoniae): > 100 µM | MIC (Mycobacterium avium): 13.1 µM (≈ 4.3 µg/mL) | MIC (Bacillus subtilis): > 100 µM | IC50 [9]: 8200 nM | MIC [10]: ≥ 100 µM | IC50 [3]: 980 nM | MIC (Acinetobacter baumannii): > 100 µM | MIC [11]: 29.2 µM (≈ 9.59 µg/mL)

NNC(=O)c1ccncc1 [ISONIAZID]
IC50 [9]: 204 nM

CC(C)[C@H]1CO[C@]23CCN(Cc4ccc(C(F)(F)F)nc4)C[C@H]2CCC(=O)N13
Activity (Mycobacterium marinum [12]): Dde | Activity [13]: Non-Toxic | Activity [14]: Non-Toxic | logD [7]: 2.7 | Time (Mycobacterium marinum [15]): 3 days | Activity (Mycobacterium marinum [16]): Active | IC50 [9]: 2400 nM | IC50 [1]: 32 nM | MIC98 [2]: 0.59 µM (≈ 0.234 µg/mL) | IC50 [3]: 330 nM

CC(C)(C)[C@H]1CO[C@]23CCN(Cc4ccccc4)C[C@H]2CCC(=O)N13
MIC98 [2]: 25 µM (≈ 8.56 µg/mL)

C[C@H]1CO[C@]23CCN(Cc4ccccc4)C[C@H]2CCC(=O)N13
MIC98 [2]: >100 µM
